Reference: ChEMBL document CHEMBL5120972, “Small-Molecule Inhibitors of the MLL1 CXXC Domain, an Epigenetic Reader of DNA Methylation” (ACS Med Chem Lett, 2022)
The source made the active and inactive calls. No cut-off for these calls is given here.

The compounds below were run on MV4-11 (assay: Anti-proliferative activity against human MV4-11 cells harboring MLL fusion protein assessed as inhibition of cell viability upto 120 uM for 72 hrs by MTT assay).
Assay type: functional, cell-based
Procedure, shortened: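 MV4-11 MLL-fusion leukemia cells are exposed to compound across a concentration range for 72 h. Growth is read out by MTT assay, with three replicates.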
In the case of C=CC(=O)N1CCC(C(=O)OCC)(c2ccccc2)CC1, the Activity is reported as “Active”.

Each compound was assayed against Histone-lysine N-methyltransferase 2A (Homo sapiens, UniProt Q03164) (assay: Inhibition of GST-tagged human MLL1 (1147 to 1203 residues) expressed in Escherichia coli BL21 cells incubated for 30 mins by fluorescence polarization assay).
Sequence of Histone-lysine N-methyltransferase 2A (Q03164 1-2718 limits assumed): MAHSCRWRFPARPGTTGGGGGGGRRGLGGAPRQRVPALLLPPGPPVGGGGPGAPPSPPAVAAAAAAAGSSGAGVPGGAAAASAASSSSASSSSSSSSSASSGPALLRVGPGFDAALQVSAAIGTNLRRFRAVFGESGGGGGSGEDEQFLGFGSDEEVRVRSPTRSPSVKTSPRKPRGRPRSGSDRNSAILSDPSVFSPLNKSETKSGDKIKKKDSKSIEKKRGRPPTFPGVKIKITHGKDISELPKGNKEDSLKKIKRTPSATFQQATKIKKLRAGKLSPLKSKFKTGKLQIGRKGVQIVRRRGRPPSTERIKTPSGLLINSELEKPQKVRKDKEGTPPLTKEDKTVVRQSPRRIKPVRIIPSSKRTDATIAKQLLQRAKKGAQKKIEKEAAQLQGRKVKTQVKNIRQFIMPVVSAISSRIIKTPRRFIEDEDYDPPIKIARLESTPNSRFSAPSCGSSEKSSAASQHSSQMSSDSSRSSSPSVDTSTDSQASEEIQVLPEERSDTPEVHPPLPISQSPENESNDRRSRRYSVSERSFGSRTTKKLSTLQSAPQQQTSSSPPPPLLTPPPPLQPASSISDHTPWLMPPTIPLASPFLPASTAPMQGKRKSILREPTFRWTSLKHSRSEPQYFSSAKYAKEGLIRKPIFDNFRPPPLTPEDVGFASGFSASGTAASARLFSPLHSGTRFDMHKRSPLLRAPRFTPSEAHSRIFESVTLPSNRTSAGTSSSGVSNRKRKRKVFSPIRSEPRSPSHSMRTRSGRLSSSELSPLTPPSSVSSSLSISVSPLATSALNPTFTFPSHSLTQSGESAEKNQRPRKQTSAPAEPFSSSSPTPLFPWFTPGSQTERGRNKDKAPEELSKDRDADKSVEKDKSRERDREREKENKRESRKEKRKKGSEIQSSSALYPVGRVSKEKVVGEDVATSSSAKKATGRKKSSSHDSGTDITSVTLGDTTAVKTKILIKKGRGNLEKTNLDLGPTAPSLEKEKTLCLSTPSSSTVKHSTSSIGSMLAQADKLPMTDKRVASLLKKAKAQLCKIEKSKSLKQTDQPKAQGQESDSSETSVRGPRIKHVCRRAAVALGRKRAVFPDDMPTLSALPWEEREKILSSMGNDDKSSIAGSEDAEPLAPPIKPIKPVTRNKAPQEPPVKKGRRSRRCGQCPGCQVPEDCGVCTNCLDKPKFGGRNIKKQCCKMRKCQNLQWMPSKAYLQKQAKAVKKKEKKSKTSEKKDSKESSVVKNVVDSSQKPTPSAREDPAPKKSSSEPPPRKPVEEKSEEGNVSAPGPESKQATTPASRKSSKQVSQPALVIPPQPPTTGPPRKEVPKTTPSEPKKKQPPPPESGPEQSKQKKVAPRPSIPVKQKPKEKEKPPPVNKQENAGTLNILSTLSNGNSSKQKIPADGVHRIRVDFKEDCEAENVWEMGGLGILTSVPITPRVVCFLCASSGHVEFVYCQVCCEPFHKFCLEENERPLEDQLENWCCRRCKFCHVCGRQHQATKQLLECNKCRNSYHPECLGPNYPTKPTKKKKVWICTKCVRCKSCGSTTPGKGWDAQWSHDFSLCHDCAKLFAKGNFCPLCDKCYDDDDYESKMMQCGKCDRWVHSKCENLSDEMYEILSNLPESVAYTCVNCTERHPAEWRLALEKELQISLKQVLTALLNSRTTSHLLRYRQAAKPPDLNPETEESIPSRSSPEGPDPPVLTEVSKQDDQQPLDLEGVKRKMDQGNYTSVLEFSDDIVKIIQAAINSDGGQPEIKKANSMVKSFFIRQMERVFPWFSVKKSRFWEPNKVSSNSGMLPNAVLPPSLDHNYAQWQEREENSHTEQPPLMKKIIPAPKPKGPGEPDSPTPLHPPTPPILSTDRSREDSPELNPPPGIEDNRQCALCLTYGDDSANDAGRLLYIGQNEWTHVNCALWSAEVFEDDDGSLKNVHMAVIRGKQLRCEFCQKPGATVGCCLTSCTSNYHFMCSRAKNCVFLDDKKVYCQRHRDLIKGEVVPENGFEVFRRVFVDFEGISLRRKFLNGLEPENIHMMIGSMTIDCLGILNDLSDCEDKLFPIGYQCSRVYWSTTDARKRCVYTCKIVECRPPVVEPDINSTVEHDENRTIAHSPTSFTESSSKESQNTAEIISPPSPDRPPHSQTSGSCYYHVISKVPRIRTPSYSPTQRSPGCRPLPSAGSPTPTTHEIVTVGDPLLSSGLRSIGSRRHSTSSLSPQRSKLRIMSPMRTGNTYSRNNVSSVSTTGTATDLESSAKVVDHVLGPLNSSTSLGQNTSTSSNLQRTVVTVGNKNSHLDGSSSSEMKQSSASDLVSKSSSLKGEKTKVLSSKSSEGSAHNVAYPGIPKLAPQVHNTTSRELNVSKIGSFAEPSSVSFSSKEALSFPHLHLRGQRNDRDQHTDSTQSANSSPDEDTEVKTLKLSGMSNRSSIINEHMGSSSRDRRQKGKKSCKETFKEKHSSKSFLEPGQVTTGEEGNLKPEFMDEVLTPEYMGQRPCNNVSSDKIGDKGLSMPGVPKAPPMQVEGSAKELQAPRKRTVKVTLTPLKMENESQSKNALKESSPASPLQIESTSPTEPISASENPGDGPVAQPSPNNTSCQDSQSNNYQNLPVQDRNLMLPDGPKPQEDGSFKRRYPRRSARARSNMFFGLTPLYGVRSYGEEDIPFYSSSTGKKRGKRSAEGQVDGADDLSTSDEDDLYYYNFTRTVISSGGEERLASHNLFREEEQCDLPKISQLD
Sequence of Histone-lysine N-methyltransferase 2A (Q03164 2719-3969 limits assumed): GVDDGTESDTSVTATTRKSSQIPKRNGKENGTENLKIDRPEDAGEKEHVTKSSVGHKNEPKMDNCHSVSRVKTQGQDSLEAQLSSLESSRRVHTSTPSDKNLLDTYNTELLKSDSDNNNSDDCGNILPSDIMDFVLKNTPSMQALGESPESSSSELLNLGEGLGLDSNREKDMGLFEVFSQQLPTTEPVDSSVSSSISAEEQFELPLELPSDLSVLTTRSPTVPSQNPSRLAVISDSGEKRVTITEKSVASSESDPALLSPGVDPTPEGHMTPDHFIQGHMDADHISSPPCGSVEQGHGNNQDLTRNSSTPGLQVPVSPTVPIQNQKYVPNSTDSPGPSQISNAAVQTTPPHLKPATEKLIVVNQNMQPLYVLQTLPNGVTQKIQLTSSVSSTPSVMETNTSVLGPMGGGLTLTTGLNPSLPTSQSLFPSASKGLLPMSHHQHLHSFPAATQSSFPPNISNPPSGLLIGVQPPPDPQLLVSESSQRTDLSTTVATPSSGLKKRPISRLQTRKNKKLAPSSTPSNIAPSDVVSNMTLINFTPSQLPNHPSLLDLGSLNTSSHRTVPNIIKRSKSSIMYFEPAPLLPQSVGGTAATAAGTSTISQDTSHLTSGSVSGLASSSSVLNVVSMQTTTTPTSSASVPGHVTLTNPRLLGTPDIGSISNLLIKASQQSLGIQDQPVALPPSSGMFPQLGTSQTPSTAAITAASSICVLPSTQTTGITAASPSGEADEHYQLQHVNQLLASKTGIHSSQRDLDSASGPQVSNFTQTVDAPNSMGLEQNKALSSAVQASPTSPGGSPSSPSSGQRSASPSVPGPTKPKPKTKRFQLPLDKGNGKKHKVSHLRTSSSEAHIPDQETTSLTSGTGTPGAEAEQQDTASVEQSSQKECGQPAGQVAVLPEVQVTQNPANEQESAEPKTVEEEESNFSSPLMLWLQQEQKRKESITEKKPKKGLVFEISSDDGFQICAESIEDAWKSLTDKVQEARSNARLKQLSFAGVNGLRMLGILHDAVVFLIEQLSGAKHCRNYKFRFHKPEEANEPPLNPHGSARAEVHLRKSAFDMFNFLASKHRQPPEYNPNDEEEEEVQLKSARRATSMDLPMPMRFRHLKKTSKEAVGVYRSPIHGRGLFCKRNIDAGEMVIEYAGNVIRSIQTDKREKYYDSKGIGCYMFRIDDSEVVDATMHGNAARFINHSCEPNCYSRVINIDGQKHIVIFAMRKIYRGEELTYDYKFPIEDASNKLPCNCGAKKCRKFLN
Procedure, shortened: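 Competition fluorescence polarization assay. CXXC domain protein is held at 2× its own KD. All domains are expressed and purified by the same method. Standard deviations come from three separate measurements.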
With C=CC(=O)N1CCC(C(=O)NS(=O)(=O)CC)(c2ccccc2)CC1 the IC50 was 114 µM.
Work on C=CC(=O)N1CCC(C(=O)O)(c2cccc(OCC)c2)CC1 yielded an IC50 of 51 µM.
C=CC(=O)N1CCC(C(=O)O)(c2ccc(C)cc2)CC1 gave an IC50 of 495 µM.
C=CC(=O)N1CCC(C(=O)NS(=O)(=O)c2ccc(F)cc2)(c2ccccc2)CC1 was tested, and the IC50 was 74 µM.
Compound C=CC(=O)N1CCC(C(=O)O)(c2ccc(N(C)C)cc2)CC1 has an IC50 of 827 µM.
C=CC(=O)N1CCC(C(=O)NS(=O)(=O)c2ccc(OC)cc2)(c2ccccc2)CC1 was tested, and the IC50 was 76 µM.
In the case of C=CC(=O)N1CCC(C(=O)NS(=O)(=O)c2ccc(C)cc2)(c2ccccc2)CC1, the IC50 is reported as 136 µM.
C=CC(=O)N1CCC(C(=O)NS(=O)(=O)c2ccc(Cl)cc2)(c2ccccc2)CC1 showed an IC50 of 153 µM.
